MC4R ag barr – human MC4R agonism via beta-arrestin; U2OS MC4R beta-arrestin complementation, luminescence; percent of melanotan II response, DMSO zero; activation, % at 8.9 µM; 360,000 compounds, 0.98% hits; AID 540308;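 active means activation above a per-plate cutoff, the mean activation of sample wells on that plate plus 3 SD, cut at about 8% in these data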
Target sequence (P32245 whole entry, looked up): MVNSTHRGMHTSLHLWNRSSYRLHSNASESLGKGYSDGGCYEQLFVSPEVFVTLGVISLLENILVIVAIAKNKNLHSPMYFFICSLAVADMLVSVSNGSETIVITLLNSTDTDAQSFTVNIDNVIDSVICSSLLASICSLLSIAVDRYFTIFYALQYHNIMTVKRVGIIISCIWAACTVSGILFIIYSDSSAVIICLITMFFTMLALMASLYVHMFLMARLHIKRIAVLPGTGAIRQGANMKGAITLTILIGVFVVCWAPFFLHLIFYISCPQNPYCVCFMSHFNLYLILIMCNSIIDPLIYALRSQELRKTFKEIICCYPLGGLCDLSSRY
MsrA inhibitor – inhibitors of bovine MsrA; purified bovine MsrA, absorbance read-out; 360,000 compounds, 0.75% hits; inhibition, % at 15.5 µM; in the data active means inhibition above about 4.5%;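 further: 0% = vehicle wells with enzyme and 100% = reference inhibitor wells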
MC4R antag cAMP – antagonists of human melanocortin 4 receptor (MC4R); P32245; MC4R-expressing cells, MTII-stimulated cAMP, LANCE TR-FRET; inhibition, % at 6.5 µM; 360,000 compounds, 0.48% hits; AID 540295;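 active means inhibition above its plate's cutoff, the mean of tested wells on that plate plus 3 SD, cut at about 29% in these data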;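 further: 0% = Melanotan II alone and 100% = Melanotan II plus saturating MCL0020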
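Assay system: U2OS cells stably expressing human melanocortin 4 receptor (MC4R) / Dosing: 6.5 µM / Timing: compound 30 min, challenge 1 h, detection 1 h / Measured by: Eu-cAMP/anti-cAMP TR-FRET, emission 671 nm / Replicates: singlicate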
MsrA act – bovine methionine sulfoxide reductase A activation; purified bovine MsrA, absorbance read-out; activation, % at 10.6 µM; 360,000 compounds, 0.3% hits; AID 602163; in the data active means activation above about 7.5%;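 further: 0% = vehicle and 100% = reference activator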
MC4R barr ag – human MC4R beta-arrestin agonism confirmation | shares compounds with MC4R ag barr | U2OS MC4R beta-arrestin recruitment, luminescence; scaled DMSO 0%, Melanotan II 100% | activation, % at 8.9 µM | 2,400 compounds, 31% hits;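 active means mean activation across replicates above the hit cutoff set in the earlier primary screen, cut at about 8% in these data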
MOR-DOR barr ag – counter-screen for MC4R agonists: agonists of mu-delta opioid heterodimer | shares compounds with MC4R ag barr | U2OS PathHunter beta-arrestin, beta-gal luminescence; percent of deltorphin B response, DMSO zero | activation, % at 9.2 µM | 2,400 compounds, 5.8% hits | AID 602194;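 active means mean activation across replicates exceeds the hit threshold derived in the earlier primary screen, cut at about 18% in these data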;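 further: 100% = deltorphin B at 0.9 µM final and 0% = DMSO alone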
* = called active by the depositor. Compounds with a hit are over-represented: about 2.3% of the library has one in this group of screens.

How did N#CC(Cc1ccccc1)(Cc1ccccc1)C(=O)NN do in these assays?
MC4R ag barr: 0; MsrA inhibitor: 0; MC4R antag cAMP: 2; MsrA act: -4

How did CSc1ncccc1C(=O)OCC(=O)c1ccccc1 do in these assays?
MC4R ag barr: -1; MsrA inhibitor: 1; MC4R antag cAMP: 7; MsrA act: -5

What do the screens show for `CC(=O)OC[C@@H]1CN(Cc2ccccc2)C[C@H](n2cnc3c(Nc4ccccc4)ncnc32)O1`?
MC4R ag barr: 1; MsrA inhibitor: 1; MC4R antag cAMP: -3; MsrA act: -4

How did CCOC(=O)C(=CNc1ccc(N2CCOCC2)cc1)C(=O)OCC do in these assays?
MC4R ag barr: -1; MsrA inhibitor: 3; MC4R antag cAMP: -5; MsrA act: -4

How did COc1cccc(Nc2nc(C(N)Cc3ccc(Cl)cc3)cs2)n1 (stereo not drawn) do in these assays?
MC4R ag barr: 15*; MsrA inhibitor: -1; MC4R antag cAMP: -6; MsrA act: -1; MC4R barr ag: 8.4*; MOR-DOR barr ag: 9

How did NC(CCc1ccccc1)c1csc(NC(=O)Nc2ccccc2Oc2ccccc2)n1 (stereo not drawn) do in these assays?
MC4R ag barr: 18*; MsrA inhibitor: 1; MC4R antag cAMP: 12; MsrA act: 2; MC4R barr ag: 4; MOR-DOR barr ag: 25*

How did C[C@H]1COC(=O)[C@@H](Cc2ccc(F)cc2)CC/C=C\C[C@H](CC(=O)NCCO)C(=O)N1 do in these assays?
MC4R ag barr: -1; MsrA inhibitor: -1; MC4R antag cAMP: 7; MsrA act: -2

Results for O=C1/C(=C/c2ccc(F)cc2)SC(=S)N1Nc1ncc(C(F)(F)F)cc1Cl ?
MC4R ag barr: 9.9*; MsrA inhibitor: -1; MC4R antag cAMP: 2; MsrA act: -12; MC4R barr ag: 5; MOR-DOR barr ag: 2

What do the screens show for `Cc1nnc(N2CCCC(C(=O)NCc3ccc(OC(C)C)cc3)C2)c2nn(-c3ccccc3)c(C)c12` (stereo not drawn)?
MC4R ag barr: 12*; MsrA inhibitor: 1; MC4R antag cAMP: 8; MsrA act: -4; MC4R barr ag: 4; MOR-DOR barr ag: 3

How did O=C(CCCCn1c(=O)c2ccccc2n(Cc2ccc(Cl)cc2)c1=O)NCc1ccco1 do in these assays?
MC4R ag barr: 12*; MsrA inhibitor: 0; MC4R antag cAMP: -4; MsrA act: -5; MC4R barr ag: 0; MOR-DOR barr ag: 4

How did CCN(CC)c1ccc(/C=N/NC(=O)c2cccc(N3CCCC3=O)c2)cc1 do in these assays?
MC4R ag barr: 1; MsrA inhibitor: 2; MC4R antag cAMP: 19; MsrA act: -4

Results for Cc1ccccc1NC(=O)NCCc1nc2ccccc2[nH]1 ?
MC4R ag barr: 1; MsrA inhibitor: -1; MC4R antag cAMP: 10; MsrA act: -3

Results for CCCN1CN=C(Nc2nc3ccccc3o2)NC1 ?
MC4R ag barr: 0; MsrA inhibitor: 1; MC4R antag cAMP: 15; MsrA act: -2

What do the screens show for `OC1(c2cccc(C(F)(F)F)c2)CCN(c2ncnc3c2[nH]c2ccc(F)cc23)CC1`?
MC4R ag barr: 9.8*; MsrA inhibitor: 0; MC4R antag cAMP: 21; MsrA act: 6; MC4R barr ag: 1; MOR-DOR barr ag: 6

How did COC(=O)Nc1nnc(COc2cccc(C)c2)s1 do in these assays?
MC4R ag barr: -2; MsrA inhibitor: 1; MC4R antag cAMP: 17; MsrA act: -2

What do the screens show for `Cc1nc2ccccc2c(=O)n1/N=C/c1ccccc1`?
MC4R ag barr: 0; MsrA inhibitor: -1; MC4R antag cAMP: 11; MsrA act: -1

How did COc1ccc(C(C)(O)c2nc(-c3ccccc3)cs2)cc1 (stereo not drawn) do in these assays?
MC4R ag barr: -1; MsrA inhibitor: 1; MC4R antag cAMP: -4; MsrA act: -3

What do the screens show for `COc1ccc(-c2nnc(SCC(=O)Nc3cccc(Cl)c3)o2)cc1`?
MC4R ag barr: 16*; MsrA inhibitor: 1; MC4R antag cAMP: -5; MsrA act: -3; MC4R barr ag: 3; MOR-DOR barr ag: 9

How did COc1cccc(/C=C2\SC(=S)N(CCC(=O)NCCc3ccc(O)cc3)C2=O)c1 do in these assays?
MC4R ag barr: 35*; MsrA inhibitor: 0; MC4R antag cAMP: 15; MsrA act: 1; MC4R barr ag: -3; MOR-DOR barr ag: 3
